Activity calls are given as the source filed them. No cut-off for these calls is given here.
Tests used:
[1] = molecular target: Histamine H1 receptor (Homo sapiens) (UniProt P35367); assay: Displacement of [3H]-Pyrilamine from human recombinant histamine H1 receptor expressed in CHO-K1 cells at 10 uM relative to control; format: cell-based
[2] = molecular target: Beta-1 adrenergic receptor (Homo sapiens) (UniProt P08588); assay: Displacement of [125I]-Cyanopindolol from human recombinant adrenergic beta1 receptor expressed in CHO-K1 cells at 10 uM relative to control; format: cell-based
Sequence of Beta-1 adrenergic receptor (Homo sapiens) (P08588 whole entry, looked up): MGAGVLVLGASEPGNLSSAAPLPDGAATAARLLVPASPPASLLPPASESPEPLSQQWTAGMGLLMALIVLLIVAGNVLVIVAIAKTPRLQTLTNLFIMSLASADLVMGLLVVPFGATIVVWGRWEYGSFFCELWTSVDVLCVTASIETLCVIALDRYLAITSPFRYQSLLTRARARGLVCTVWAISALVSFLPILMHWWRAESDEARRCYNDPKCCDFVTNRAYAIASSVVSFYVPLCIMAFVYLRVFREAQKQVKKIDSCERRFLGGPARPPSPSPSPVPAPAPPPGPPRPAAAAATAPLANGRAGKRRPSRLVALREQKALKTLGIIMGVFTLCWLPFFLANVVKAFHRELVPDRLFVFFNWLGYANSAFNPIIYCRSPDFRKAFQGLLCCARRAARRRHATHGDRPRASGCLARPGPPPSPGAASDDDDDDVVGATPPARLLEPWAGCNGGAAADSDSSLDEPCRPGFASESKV
In short: (§1)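 Tested once at 10 μM in a commercial radioligand binding panel of 68 GPCRs, ion channels, kinases and transporters. Activity is given as displacement of each radioligand relative to control.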

[3] = molecular target: Neuropeptide Y receptor type 2 (Homo sapiens) (UniProt P49146); assay: Displacement of [125I]-Peptide YY from neuropeptide Y Y2 receptor in human KAN-TS cells at 10 uM relative to control; format: cell-based; in short: as §1
Sequence of Neuropeptide Y receptor type 2 (Homo sapiens) (P49146 whole entry): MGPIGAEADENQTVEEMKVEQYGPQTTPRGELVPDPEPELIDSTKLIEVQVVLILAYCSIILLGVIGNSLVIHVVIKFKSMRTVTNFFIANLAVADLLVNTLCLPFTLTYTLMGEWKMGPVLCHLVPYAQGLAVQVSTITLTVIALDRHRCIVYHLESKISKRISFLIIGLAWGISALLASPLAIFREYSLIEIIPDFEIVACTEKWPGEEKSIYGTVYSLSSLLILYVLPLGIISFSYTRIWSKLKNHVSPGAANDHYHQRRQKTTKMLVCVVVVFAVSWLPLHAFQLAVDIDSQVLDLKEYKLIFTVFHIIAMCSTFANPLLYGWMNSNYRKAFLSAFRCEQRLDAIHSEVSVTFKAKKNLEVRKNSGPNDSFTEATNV

Mesocricetus auratus = species on record: Mesocricetus auratus; assay: Displacement of [3H]-Glyburide from ATP-sensitive potassium channel in hamster pancreatic HIT-T15 beta cells at 10 uM relative to control; in short: as §1
Rattus norvegicus [4] = species on record: Rattus norvegicus; assay: Displacement of [3H]-Rolipram from rolipram binding site in rat brain at 10 uM relative to control; format: tissue-based
[5] = molecular target: Cannabinoid receptor 1 (Homo sapiens) (UniProt P21554); assay: Displacement of [3H]-SR141716A from human recombinant CB1 receptor expressed in rat Chem-1 cells at 10 uM relative to control; format: cell-based
[6] = molecular target: Gamma-aminobutyric acid type B receptor subunit 1 (Homo sapiens) (UniProt Q9UBS5); assay: Displacement of [3H]-CGP-54626 from human recombinant GABAB1A receptor expressed in CHO cells at 10 uM relative to control; format: cell-based; in short: as §1
CHO-K1 [7] = assay: Displacement of [3H]-Spiperone from human recombinant dopamine D4.2 receptor expressed in CHO-K1 cells at 10 uM relative to control; format: cell-based
[8] = molecular target: Alpha-1A adrenergic receptor (Rattus norvegicus) (UniProt P43140); assay: Displacement of [3H]-Prazosin from adrenergic alpha1A receptor in rat submaxillary gland at 10 uM relative to control; format: tissue-based
Sequence of Alpha-1A adrenergic receptor (Rattus norvegicus) (P43140 whole entry): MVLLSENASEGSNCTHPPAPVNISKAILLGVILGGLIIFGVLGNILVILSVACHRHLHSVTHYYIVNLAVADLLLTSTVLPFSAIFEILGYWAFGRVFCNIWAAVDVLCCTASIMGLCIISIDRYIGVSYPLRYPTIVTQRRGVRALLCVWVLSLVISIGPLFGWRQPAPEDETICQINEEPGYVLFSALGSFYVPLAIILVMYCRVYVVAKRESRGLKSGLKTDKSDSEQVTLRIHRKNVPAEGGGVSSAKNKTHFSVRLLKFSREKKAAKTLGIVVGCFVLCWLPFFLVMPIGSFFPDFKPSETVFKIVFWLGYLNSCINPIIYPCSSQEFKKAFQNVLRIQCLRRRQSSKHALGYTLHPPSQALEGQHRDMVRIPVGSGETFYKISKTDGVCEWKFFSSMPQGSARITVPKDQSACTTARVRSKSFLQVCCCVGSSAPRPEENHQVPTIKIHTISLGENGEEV

[9] = molecular target: Metabotropic glutamate receptor 1 (Rattus norvegicus) (UniProt P23385); assay: Allosteric modulation of rat mGlu1 receptor expressed in HEK293 cells assessed as effect on glutamate-induced calcium mobilization at 10 uM; format: functional, cell-based
Mus musculus = assay: Anxiolytic activity in Harlan CD-1 mouse assessed as inhibition of marble burying behavior at >= 3 mg/kg, ip; format: functional, organism-based; set-up: dose 3 mg/kg
In short: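 Marble burying in mice with deep bedding; compound given IP at a range of doses with 15 min pretreatment, n = 8 per dose; marbles buried counted, brain samples collected right after testing for exposure; comparison to vehicle by Dunnett's test.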

[10] = molecular target: 5-hydroxytryptamine receptor 3A (Homo sapiens) (UniProt P46098); assay: Displacement of [3H]-GR-65630 from human recombinant 5-HT3 receptor expressed in HEK293 cells at 10 uM relative to control; format: cell-based; in short: as §1
CHO-K1 [11] = assay: Displacement of [125I]-2-Iodomelatonin from human recombinant MT1 receptor expressed in CHO-K1 cells at 10 uM relative to control; format: cell-based; in short: as §1
[12] = molecular target: Metabotropic glutamate receptor 6 (Rattus norvegicus) (UniProt P35349); assay: Allosteric modulation of rat mGlu6 receptor expressed in HEK293 cells coexpressing G protein-activated inward rectifier potassium channel assessed as effect on glutamate-induced thallium flux at 10 uM; format: cell-based
Sequence of Metabotropic glutamate receptor 6 (Rattus norvegicus) (P35349 whole entry): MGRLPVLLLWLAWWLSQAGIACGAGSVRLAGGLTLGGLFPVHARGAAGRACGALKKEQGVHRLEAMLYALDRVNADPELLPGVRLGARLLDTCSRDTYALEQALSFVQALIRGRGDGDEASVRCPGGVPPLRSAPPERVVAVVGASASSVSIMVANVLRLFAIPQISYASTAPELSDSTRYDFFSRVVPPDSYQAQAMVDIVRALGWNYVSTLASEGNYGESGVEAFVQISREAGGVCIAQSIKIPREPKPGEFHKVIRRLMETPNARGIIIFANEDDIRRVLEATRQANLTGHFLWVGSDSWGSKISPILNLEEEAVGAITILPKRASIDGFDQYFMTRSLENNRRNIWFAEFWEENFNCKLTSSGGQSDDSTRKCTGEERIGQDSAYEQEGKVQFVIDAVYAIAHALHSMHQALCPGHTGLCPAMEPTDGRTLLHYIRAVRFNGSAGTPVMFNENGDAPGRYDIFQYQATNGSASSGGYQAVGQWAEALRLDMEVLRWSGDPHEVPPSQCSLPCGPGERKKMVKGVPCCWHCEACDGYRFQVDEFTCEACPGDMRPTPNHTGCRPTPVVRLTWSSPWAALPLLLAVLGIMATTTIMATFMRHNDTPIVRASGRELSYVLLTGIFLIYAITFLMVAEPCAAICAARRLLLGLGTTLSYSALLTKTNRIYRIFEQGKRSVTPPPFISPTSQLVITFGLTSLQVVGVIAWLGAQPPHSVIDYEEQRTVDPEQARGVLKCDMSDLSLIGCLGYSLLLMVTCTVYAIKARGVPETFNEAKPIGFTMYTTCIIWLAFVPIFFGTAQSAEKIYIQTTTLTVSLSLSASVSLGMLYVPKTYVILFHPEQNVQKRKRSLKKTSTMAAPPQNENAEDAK

[13] = molecular target: Kappa-type opioid receptor (Homo sapiens) (UniProt P41145); assay: Displacement of [3H]-Diprenorphine from human recombinant kappa receptor expressed in HEK293 cells at 10 uM relative to control; format: cell-based; in short: as §1
Sequence of Kappa-type opioid receptor (Homo sapiens) (P41145 whole entry): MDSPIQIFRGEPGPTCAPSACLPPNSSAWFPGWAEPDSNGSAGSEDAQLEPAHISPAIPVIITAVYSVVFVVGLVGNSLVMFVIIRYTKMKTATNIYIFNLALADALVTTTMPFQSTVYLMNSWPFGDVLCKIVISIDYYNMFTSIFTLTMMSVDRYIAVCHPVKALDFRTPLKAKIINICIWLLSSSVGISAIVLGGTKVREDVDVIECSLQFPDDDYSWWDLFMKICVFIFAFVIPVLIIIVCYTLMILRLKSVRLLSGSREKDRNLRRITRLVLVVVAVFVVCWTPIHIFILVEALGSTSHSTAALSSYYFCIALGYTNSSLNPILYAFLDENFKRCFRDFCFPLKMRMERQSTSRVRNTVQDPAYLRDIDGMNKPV

[14] = molecular target: D(3) dopamine receptor (Homo sapiens) (UniProt P35462); assay: Displacement of [3H]-Spiperone from human recombinant dopamine D3 receptor expressed in CHO cells at 10 uM relative to control; format: cell-based
Sequence of D(3) dopamine receptor (Homo sapiens) (P35462 whole entry): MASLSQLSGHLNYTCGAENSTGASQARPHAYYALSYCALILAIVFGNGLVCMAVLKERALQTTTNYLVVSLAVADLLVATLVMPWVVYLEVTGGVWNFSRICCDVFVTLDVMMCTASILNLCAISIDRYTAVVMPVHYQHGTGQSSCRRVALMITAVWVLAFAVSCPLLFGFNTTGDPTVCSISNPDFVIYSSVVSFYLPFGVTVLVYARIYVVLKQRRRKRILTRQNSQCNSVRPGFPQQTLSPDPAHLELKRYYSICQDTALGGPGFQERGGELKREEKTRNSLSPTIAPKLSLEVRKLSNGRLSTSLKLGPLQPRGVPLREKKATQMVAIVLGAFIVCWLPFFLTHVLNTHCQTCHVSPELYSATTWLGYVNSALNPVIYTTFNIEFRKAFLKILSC

[15] = molecular target: Adenosine receptor A2a (Homo sapiens) (UniProt P29274); assay: Displacement of [3H]-CGS-21680 from human recombinant adenosine A2A receptor expressed in HEK293 cells at 10 uM relative to control; format: cell-based; in short: as §1
[16] = molecular target: Histamine H3 receptor (Homo sapiens) (UniProt Q9Y5N1); assay: Displacement of [3H]-N(-)-alpha-Methylhistamine from human recombinant histamine H3 receptor expressed in CHO-K1 cells at 10 uM relative to control; format: cell-based; in short: as §1
Rattus norvegicus [17] = species on record: Rattus norvegicus; assay: Displacement of [3H]-Batrachotoxin from sodium channel site 2 in rat brain at 10 uM relative to control; format: tissue-based; in short: as §1
Rattus norvegicus [18] = species on record: Rattus norvegicus; assay: Displacement of [3H]-Flunitrazepam from central-type GABAA receptor flunitrazepam binding site in cerebellum-less rat brain homogenate at 10 uM relative to control; format: tissue-based; in short: as §1
Plasma = assay: Tmax in CD-1 mouse plasma at 10 mg/kg, ip by LC-MS/MS analysis; format: ADME, organism-based; set-up: dose 10 mg/kg, route intraperitoneal; conditions: in vivo
[19] = molecular target: L-type calcium channel, benzothiazepine binding site (Rattus norvegicus, UniProt P22002+P27732+Q02485); assay: Displacement of [3H]-Diltiazem from L-Type calcium channel benzothiazepine binding site in rat brain at 10 uM relative to control; format: tissue-based; conditions: probe [3H]-Diltiazem
[20] = molecular target: Mu-type opioid receptor (Homo sapiens) (UniProt P35372); assay: Displacement of [3H]-Diprenorphine from human recombinant mu opioid receptor expressed in CHO-K1 cells at 10 uM relative to control; format: cell-based; in short: as §1
Sequence of Mu-type opioid receptor (Homo sapiens) (P35372 whole entry): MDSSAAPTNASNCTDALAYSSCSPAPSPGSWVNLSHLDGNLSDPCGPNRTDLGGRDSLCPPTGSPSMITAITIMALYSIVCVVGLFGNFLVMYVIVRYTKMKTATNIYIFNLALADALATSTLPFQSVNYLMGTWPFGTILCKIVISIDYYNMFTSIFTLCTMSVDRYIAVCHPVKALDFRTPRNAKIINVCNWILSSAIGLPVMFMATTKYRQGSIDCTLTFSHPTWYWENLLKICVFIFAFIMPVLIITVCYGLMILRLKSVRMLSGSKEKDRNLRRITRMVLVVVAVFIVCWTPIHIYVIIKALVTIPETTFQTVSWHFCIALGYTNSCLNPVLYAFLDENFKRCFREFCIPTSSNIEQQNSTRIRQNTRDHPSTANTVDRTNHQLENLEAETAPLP

Rattus norvegicus [21] = species on record: Rattus norvegicus; assay: Displacement of [125I]-Omega-Conotoxin GVIA from N-type calcium channel in rat frontal brain at 10 uM relative to control; in short: as §1
[22] = molecular target: Sodium-dependent serotonin transporter (Homo sapiens) (UniProt P31645); assay: Displacement of [3H]-Paroxetine from human recombinant SERT expressed in HEK293 cells at 10 uM relative to control; format: cell-based
[23] = molecular target: Muscarinic acetylcholine receptor M1 (Homo sapiens) (UniProt P11229); assay: Displacement of [3H]-N-Methylscopolamine from human recombinant muscarinic M1 receptor expressed in CHO-K1 cells at 10 uM relative to control; format: cell-based; in short: as §1
Rattus norvegicus [24] = species on record: Rattus norvegicus; assay: Displacement of [3H]-GABA from GABA transporter in rat cerebral cortex at 10 uM relative to control; format: tissue-based; in short: as §1
Rattus norvegicus [25] = species on record: Rattus norvegicus; assay: Displacement of [3H]-Kainic acid from kainate receptor in cerebellum-less rat brain homogenate at 10 uM relative to control; format: tissue-based; in short: as §1
[26] = molecular target: Glucocorticoid receptor (Homo sapiens) (UniProt P04150); assay: Displacement of [3H]-Dexamethasone from human recombinant glucocorticoid receptor at 10 uM relative to control; in short: as §1
Sequence of Glucocorticoid receptor (Homo sapiens) (P04150 whole entry): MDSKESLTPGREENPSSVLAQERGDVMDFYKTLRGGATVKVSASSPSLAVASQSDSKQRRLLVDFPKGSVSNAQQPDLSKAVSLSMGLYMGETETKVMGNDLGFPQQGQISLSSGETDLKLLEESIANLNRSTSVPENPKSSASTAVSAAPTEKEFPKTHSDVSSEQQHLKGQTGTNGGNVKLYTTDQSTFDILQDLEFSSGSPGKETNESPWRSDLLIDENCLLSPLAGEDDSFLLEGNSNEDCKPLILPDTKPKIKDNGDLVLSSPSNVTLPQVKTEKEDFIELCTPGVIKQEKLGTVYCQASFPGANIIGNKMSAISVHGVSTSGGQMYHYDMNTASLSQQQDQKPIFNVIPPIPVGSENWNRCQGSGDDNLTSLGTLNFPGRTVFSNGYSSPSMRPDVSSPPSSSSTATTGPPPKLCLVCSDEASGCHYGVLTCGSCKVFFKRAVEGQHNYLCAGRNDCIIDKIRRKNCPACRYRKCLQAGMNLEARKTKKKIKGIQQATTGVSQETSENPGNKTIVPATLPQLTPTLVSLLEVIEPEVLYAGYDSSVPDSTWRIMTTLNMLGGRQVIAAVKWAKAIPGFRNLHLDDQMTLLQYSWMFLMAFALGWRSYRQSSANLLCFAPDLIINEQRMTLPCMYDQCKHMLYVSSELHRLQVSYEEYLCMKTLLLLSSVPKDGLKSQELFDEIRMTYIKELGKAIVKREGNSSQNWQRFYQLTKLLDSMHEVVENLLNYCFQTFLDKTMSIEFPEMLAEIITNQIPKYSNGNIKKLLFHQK

[27] = molecular target: Metabotropic glutamate receptor 2 (Rattus norvegicus) (UniProt P31421); assay: Allosteric modulation of rat mGlu2 receptor expressed in HEK293 cells coexpressing G protein-activated inward rectifier potassium channel assessed as effect on glutamate-induced thallium flux at 10 uM; format: cell-based
[28] = molecular target: B2 bradykinin receptor (Homo sapiens) (UniProt P30411); assay: Displacement of [3H]-Bradykinin from human recombinant bradykinin B2 receptor expressed in rat Chem-1 cells at 10 uM relative to control; format: cell-based; in short: as §1
Sequence of B2 bradykinin receptor (Homo sapiens) (P30411 whole entry): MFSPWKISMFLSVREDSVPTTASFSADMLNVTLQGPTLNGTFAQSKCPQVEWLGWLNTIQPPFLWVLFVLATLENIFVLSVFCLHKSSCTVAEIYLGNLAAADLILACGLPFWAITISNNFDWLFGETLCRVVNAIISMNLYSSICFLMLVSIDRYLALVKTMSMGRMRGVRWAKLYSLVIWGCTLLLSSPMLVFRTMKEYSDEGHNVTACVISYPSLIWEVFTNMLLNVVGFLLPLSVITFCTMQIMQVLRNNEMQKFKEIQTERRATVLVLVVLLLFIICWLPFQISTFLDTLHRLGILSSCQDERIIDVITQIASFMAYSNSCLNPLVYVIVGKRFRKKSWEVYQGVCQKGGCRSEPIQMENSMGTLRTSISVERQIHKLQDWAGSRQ

[29] = molecular target: D(2) dopamine receptor (Homo sapiens) (UniProt P14416); assay: Displacement of [3H]-Spiperone from human recombinant dopamine D2S receptor expressed in CHO cells at 10 uM relative to control; format: cell-based
Sequence of D(2) dopamine receptor (Homo sapiens) (P14416 whole entry): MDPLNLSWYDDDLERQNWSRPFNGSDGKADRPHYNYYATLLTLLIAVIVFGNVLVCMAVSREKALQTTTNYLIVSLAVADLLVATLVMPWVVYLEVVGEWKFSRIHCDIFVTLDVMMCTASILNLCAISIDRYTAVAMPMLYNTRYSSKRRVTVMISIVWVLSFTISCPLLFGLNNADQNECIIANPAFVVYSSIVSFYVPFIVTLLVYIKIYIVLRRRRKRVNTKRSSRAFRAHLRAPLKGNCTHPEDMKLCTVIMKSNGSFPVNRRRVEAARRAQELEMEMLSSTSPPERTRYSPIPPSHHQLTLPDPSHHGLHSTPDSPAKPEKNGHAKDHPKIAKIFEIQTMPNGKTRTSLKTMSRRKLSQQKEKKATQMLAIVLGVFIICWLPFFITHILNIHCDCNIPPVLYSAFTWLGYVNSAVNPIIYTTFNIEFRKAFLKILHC

Rattus norvegicus [30] = species on record: Rattus norvegicus; assay: Displacement of [3H]-Idazoxan from central-type imidazoline I2 receptor in rat cerebral cortex at 10 uM relative to control; format: tissue-based; in short: as §1

## Cc1csc(NC(=O)c2cc(F)cc(Oc3cncnc3)c2)n1
[1]
  inhibition: > 35%
[2]
  inhibition: > 35%
[3]
  inhibition: > 35%
Mesocricetus auratus
  inhibition: > 35%
Rattus norvegicus [4]
  inhibition: > 35%
[5]
  inhibition: > 35%
[6]
  inhibition: > 35%
CHO-K1 [7]
  inhibition: > 35%
[8]
  inhibition: > 35%
[9]
  Activity: inactive
Mus musculus
  inhibition: Active
[10]
  inhibition: > 35%
CHO-K1 [11]
  inhibition: > 35%
[12]
  Activity: inactive
[13]
  inhibition: > 35%
[14]
  inhibition: > 35%
[15]
  inhibition: > 35%
[16]
  inhibition: > 35%
Rattus norvegicus [17]
  inhibition: > 35%
Rattus norvegicus [18]
  inhibition: > 35%
Plasma
  Tmax: 15 min
[19]
  inhibition at 10 µM: > 35%
[20]
  inhibition: > 35%
Rattus norvegicus [21]
  inhibition: > 35%
[22]
  inhibition: > 35%
[23]
  inhibition: > 35%
Rattus norvegicus [24]
  inhibition: > 35%
Rattus norvegicus [25]
  inhibition: > 35%
[26]
  inhibition: > 35%
[27]
  Activity: inactive
[28]
  inhibition: > 35%
[29]
  inhibition: > 35%
Rattus norvegicus [30]
  inhibition: > 35%

Source: ChEMBL document CHEMBL2439973, “Discovery of VU0409106: A negative allosteric modulator of mGlu5 with activity in a mouse model of anxiety” (Bioorg Med Chem Lett, 2013)
